# Source: ChEMBL document CHEMBL4364265, “Oridonin derivatives as potential anticancer drug candidates triggering apoptosis through mitochondrial pathway in the liver cancer cells” (Eur J Med Chem, 2019)
# Calls of active or inactive are those of the source. The calls are words filed in the database; no cut-off is given here.
# How the values were obtained:
# [1] = test system: HepG2; test: Induction of cell cycle arrest in human HepG2 cells assessed as accumulation at G1 phase at 0.5 uM incubated for 24 hrs by PI staining based flow cytometric analysis (reference value: 37.06%); type: functional
# [2] = test system: PLC-PRF-5; test: Induction of apoptosis in human PLC/PRF/5 cells assessed as early apoptotic cells at 1 uM incubated for 24 hrs by annexin V staining based cell counting method (reference value: 5.65%); type: functional
# [3] = test system: PLC-PRF-5; test: Induction of apoptosis in human PLC/PRF/5 cells assessed as increase in cytochrome c protein expression level at 0.25 to 1.25 uM incubated for 24 hrs by Western blot analysis; type: functional, cell-based
# Summary of the method: (§1)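 Cells were treated 24 h in DMEM with 0, 0.25, 0.5, 1.0 or 1.25 µM compound. Adherent and floating cells were lysed in RIPA on ice and protein measured by BCA. Equal protein was run on 7.5–12.5% SDS-PAGE and transferred to PVDF. Membranes were blocked in 5% milk/PBST, incubated with primary antibody overnight at 4 °C, and detected by ECL.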
# [4] = test system: PLC-PRF-5; test: Induction of cell cycle arrest in human PLC/PRF/5 cells assessed as accumulation at G2 phase at 1 uM incubated for 24 hrs by PI staining based flow cytometric analysis (reference value: 18.05%); type: functional
# [5] = test system: PLC-PRF-5; test: Antitumour activity against human PLC/PRF/5 cells xenografted in nude mouse assessed as reduction in tumour weight at 10 mg/kg, iv administrated once every 3 days for 4 weeks relative to control; type: functional; design: scale not given: the % may be the effect or the level left
# Summary of the method: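 PLC/PRF/5 xenograft. 2 × 10^7 cells in 0.2 mL saline were injected s.c. into the right forelimb of nude mice. At about 120 mm3, mice were randomized into 3 groups of 6 and dosed i.v. at 10 mg/kg once every three days for 4 weeks. Vehicle was 10% N-methylpyrrolidone/12% Tween-80/78% saline. Volume (a×b²/2) and body weight were recorded daily, and tumors were excised and weighed at the end.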
# [6] = test system: PLC-PRF-5; test: Induction of apoptosis in human PLC/PRF/5 cells assessed as late apoptotic cells at 0.5 uM incubated for 24 hrs by annexin V staining based cell counting method (reference value: 4.81%); type: functional
# [7] = test system: PLC-PRF-5; test: Induction of apoptosis in human PLC/PRF/5 cells assessed as necrotic cells at 0.25 uM incubated for 24 hrs by annexin V staining based cell counting method (reference value: 0.59%); type: functional
# [8] = test system: HepG2; test: Induction of apoptosis in human HepG2 cells assessed as shrunken chromatin at 0.25 to 1 uM incubated for 24 hrs by Hoechst 33258 dye based fluorescence microscopic method; type: functional, cell-based
# Summary of the method: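 About 2 × 10^4 cells per well were plated overnight and treated 24 h with 0, 0.25, 0.5 or 1 µM compound. Cells were fixed in 4% paraformaldehyde for 30 min at room temperature, stained with 20 µg/mL Hoechst 33258 for 20 min at 37 °C, and imaged by fluorescence microscopy.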
# [9] = test system: HepG2; test: Induction of apoptosis in human HepG2 cells assessed as early apoptotic cells at 0.25 uM incubated for 24 hrs by annexin V staining based cell counting method (reference value: 3.60%); type: functional
# [10] = test system: PLC-PRF-5; test: Induction of apoptosis in human PLC/PRF/5 cells assessed as early apoptotic cells at 0.25 uM incubated for 24 hrs by annexin V staining based cell counting method (reference value: 5.65%); type: functional
# [11] = test system: HepG2; test: Induction of apoptosis in human HepG2 cells assessed as late apoptotic cells at 0.25 uM incubated for 24 hrs by annexin V staining based cell counting method (reference value: 5.65%); type: functional
# [12] = test system: HepG2; test: Induction of ROS generation in human HepG2 cells at 1 uM by DCFH-DA staining-based flow cytometric analysis relative to control; type: functional
# Summary of the method: (§2)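 Cells were treated with 0, 0.25, 0.5 or 1 µM compound, stained with 10 µM DCFH-DA for 20 min at 37 °C, washed three times, resuspended in PBS and read by flow cytometry. Data are mean ± SD of three independent experiments.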
# [13] = test system: HepG2; test: Induction of cell cycle arrest in human HepG2 cells assessed as accumulation at G2 phase at 0.5 uM incubated for 24 hrs by PI staining based flow cytometric analysis (reference value: 25.55%); type: functional
# [14] = test system: HepG2; test: Induction of apoptosis in human HepG2 cells assessed as down regulation of Bcl2 protein expression level incubated for 24 hrs by Western blot analysis; type: functional, cell-based; summary of the method: as §1
# [15] = test system: HepG2; test: Induction of cell cycle arrest in human HepG2 cells assessed as accumulation at S phase at 0.25 uM incubated for 24 hrs by PI staining based flow cytometric analysis (reference value: 35.46%); type: functional
# [16] = test system: PLC-PRF-5; test: Induction of cell cycle arrest in human PLC/PRF/5 cells assessed as accumulation at S phase at 1 uM incubated for 24 hrs by PI staining based flow cytometric analysis (reference value: 42.03%); type: functional
# [17] = test system: PLC-PRF-5; test: Induction of ROS generation in human PLC/PRF/5 cells at 1 uM by DCFH-DA staining-based flow cytometric analysis relative to control; type: functional; summary of the method: as §2
# [18] = test system: PLC-PRF-5; test: Induction of apoptosis in human PLC/PRF/5 cells assessed as upregulation of cleaved PARP protein expression level incubated for 24 hrs by Western blot analysis; type: functional, cell-based; summary of the method: as §1
# [19] = test system: PLC-PRF-5; test: Inhibition of colony formation in human PLC/PRF/5 cells assessed as decrease in colony size at 0.1 to 1 uM incubated for 10 days by crystal violet staining based microscopic method
# [20] = test system: HepG2; test: Induction of apoptosis in human HepG2 cells assessed as live cells at 0.5 uM incubated for 24 hrs by annexin V staining based cell counting method (reference value: 87.35%); type: functional
# [21] = test system: HepG2; test: Induction of apoptosis in human HepG2 cells assessed as live cells at 1 uM incubated for 24 hrs by annexin V staining based cell counting method (reference value: 87.35%); type: functional
# [22] = test system: PLC-PRF-5; test: Induction of cell cycle arrest in human PLC/PRF/5 cells assessed as accumulation at G1 phase at 1 uM incubated for 24 hrs by PI staining based flow cytometric analysis (reference value: 34.78%); type: functional
# [23] = test system: PLC-PRF-5; test: Inhibition of colony formation in human PLC/PRF/5 cells at 0.5 uM incubated for 10 days by crystal violet staining based microscopic method relative to control; type: functional; settings: PLC-PRF-5, 240 h
# Summary of the method: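 Five hundred cells plated per 30 mm dish and left 12 h. Medium with compound was added (0, 0.1, 0.5, 1 µM) or DMSO as negative control, and cells grew 10 days. Colonies were fixed in methanol 15 min, stained with 0.1% crystal violet 15 min, photographed and counted. Colony size was checked by microscope. Relative colony number is mean ± SD of ≥3 independent experiments.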
# [24] = test system: HepG2; test: Induction of apoptosis in human HepG2 cells assessed as change in p53 protein expression level at 0.25 to 1.25 uM incubated for 24 hrs by Western blot analysis; type: functional, cell-based; summary of the method: as §1
# [25] = test system: HepG2; test: Induction of apoptosis in human HepG2 cells assessed as late apoptotic cells at 1 uM incubated for 24 hrs by annexin V staining based cell counting method (reference value: 5.65%); type: functional
# [26] = test system: HepG2; test: Induction of apoptosis in human HepG2 cells assessed as necrotic cells at 0.5 uM incubated for 24 hrs by annexin V staining based cell counting method (reference value: 3.40%); type: functional
# [27] = test system: PLC-PRF-5; test: Induction of apoptosis in human PLC/PRF/5 cells assessed as live cells at 0.5 uM incubated for 24 hrs by annexin V staining based cell counting method (reference value: 88.95%); type: functional
compound,measurement,setting,value
C=C1C(=O)[C@]23[C@H](OC(=O)/C=C/c4ccc(OC)cc4)[C@H]1CC[C@H]2[C@@]12CO[C@]3(O)[C@@H](O)[C@@H]1C(C)(C)CC[C@@H]2O,Activity,[1],39.07%
same,Activity,[2],29.39%
same,Activity,[3],Active
same,Activity,[4],6.11%
same,Activity,[5],38.1%
same,Activity,[6],18.84%
same,Activity,[7],0.91%
same,Activity,[8],Active
same,Activity,[9],5.3%
same,Activity,[10],9.43%
same,Activity,[11],5.7%
same,fold change (FC),[12],3
same,Activity,[13],23.84%
same,Activity,[14],Dose-dependent effect
same,Activity,[15],33.94%
same,Activity,[16],43.13%
same,fold change (FC),[17],3
same,Activity,[18],Dose-dependent effect
same,inhibition,[19],Active
same,Activity,[20],77.75%
same,Activity,[21],53.4%
same,Activity,[22],45.41%
same,inhibition at 0.5 µM,[23],100%
same,Activity,[24],inactive
same,Activity,[25],20.7%
same,Activity,[26],5.75%
same,Activity,[27],64.3%
